Experimental data published in ChEMBL document CHEMBL1131570, “2,5-bis[4-(N-alkylamidino)phenyl]furans as anti-Pneumocystis carinii agents” (J Med Chem, 1998).

Experiments:
Rattus norvegicus [1] = test: The cysts/g of lung (% of control ) is calculated at a dose of 10.4 umol/kg/day against Pneumocystis carinii in rats; assay type: functional
Procedure, shortened: (§1)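 Rat *P. carinii* pneumonia model: furan dications given intravenously; lung cysts counted per g of lung tissue and expressed relative to pooled saline-treated control rats.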

[2] = Toxicity at a dose of 10.4 umol/kg/day against Pneumocystis carinii in rats; conditions: rat, in vivo
Rattus norvegicus [3] = test: The cysts/g of lung (% of control ) is calculated at a dose of 10.8 umol/kg/day against Pneumocystis carinii in rats; assay type: functional; procedure, shortened: as §1
Rattus norvegicus [4] = test: The cysts/g of lung (% of control ) is calculated at a dose of 0.5 umol/kg/day against Pneumocystis carinii in rats; assay type: functional; procedure, shortened: as §1
[5] = Toxicity at a dose of 0.5 umol/kg/day against Pneumocystis carinii in rats; conditions: rat, in vivo
[6] = Toxicity at a dose of 10.8 umol/kg/day against Pneumocystis carinii in rats; conditions: rat, in vivo
Rattus norvegicus [7] = test: The cysts/g of lung (% of control ) is calculated at a dose of 0.9 umol/kg/day against Pneumocystis carinii in rats; assay type: functional; procedure, shortened: as §1
Rattus norvegicus [8] = test: The cysts/g of lung (% of control ) is calculated at a dose of 9.1 umol/kg/day against Pneumocystis carinii in rats; assay type: functional; procedure, shortened: as §1
[9] = Toxicity at a dose of 9.1 umol/kg/day against Pneumocystis carinii in rats; conditions: rat, in vivo
[10] = Toxicity at a dose of 0.9 umol/kg/day against Pneumocystis carinii in rats; conditions: rat, in vivo
Rattus norvegicus [11] = test: The cysts/g of lung (% of control ) is calculated at a dose of 10 umol/kg/day against Pneumocystis carinii in rats; assay type: functional; procedure, shortened: as §1
[12] = Toxicity at a dose of 10 umol/kg/day against Pneumocystis carinii in rats; conditions: rat, in vivo
Rattus norvegicus [13] = test: The cysts/g of lung (% of control ) is calculated at a dose of 10.6 umol/kg/day against Pneumocystis carinii in rats; assay type: functional; procedure, shortened: as §1
[14] = Toxicity at a dose of 0.2 umol/kg/day against Pneumocystis carinii in rats; conditions: rat, in vivo
[15] = Toxicity at a dose of 10.6 umol/kg/day against Pneumocystis carinii in rats; conditions: rat, in vivo
Rattus norvegicus [16] = test: The cysts/g of lung (% of control ) is calculated at a dose of 0.2 umol/kg/day against Pneumocystis carinii in rats; assay type: functional; procedure, shortened: as §1
Rattus norvegicus [17] = test: The cysts/g of lung (% of control ) is calculated at a dose of 1.1 umol/kg/day against Pneumocystis carinii in rats; assay type: functional; procedure, shortened: as §1
Rattus norvegicus [18] = test: The cysts/g of lung (% of control ) is calculated at a dose of 2.2 umol/kg/day against Pneumocystis carinii in rats; assay type: functional; procedure, shortened: as §1
Rattus norvegicus [19] = test: The cysts/g of lung (% of control ) is calculated at a dose of 0.2 umol/kg /day against Pneumocystis carinii in rats; assay type: functional; procedure, shortened: as §1
[20] = Toxicity at a dose of 2.2 umol/kg /day against Pneumocystis carinii in rats; conditions: rat, in vivo
[21] = Toxicity at a dose of 1.1 umol/kg / day against Pneumocystis carinii in rats; conditions: rat, in vivo
Rattus norvegicus [22] = test: The cysts/g of lung (% of control ) is calculated at a dose of 0.9 umol/kg day against Pneumocystis carinii in rats; assay type: functional; procedure, shortened: as §1
Rattus norvegicus [23] = test: The cysts/g of lung (% of control ) is calculated at a dose of 1.9 umol/kg day against Pneumocystis carinii in rats; assay type: functional; procedure, shortened: as §1
Rattus norvegicus [24] = test: The cysts/g of lung (% of control ) is calculated at a dose of 9.4 umol/kg day against Pneumocystis carinii in rats; assay type: functional; procedure, shortened: as §1
Rattus norvegicus [25] = test: The cysts/g of lung (% of control ) is calculated at a dose of 0.2 umol/kg day against Pneumocystis carinii in rats; assay type: functional; procedure, shortened: as §1
[26] = Toxicity at a dose of 0.2 umol/kg day against Pneumocystis carinii in rats; conditions: rat, in vivo
[27] = Toxicity at a dose of 0.9 umol/kg day against Pneumocystis carinii in rats; conditions: rat, in vivo
[28] = Toxicity at a dose of 1.9 umol/kg day against Pneumocystis carinii in rats; conditions: rat, in vivo
Rattus norvegicus [29] = test: The cysts/g of lung (% of control ) is calculated at a dose of 4.8 umol/kg/day against Pneumocystis carinii in rats; assay type: functional; procedure, shortened: as §1
[30] = Toxicity at 10.4 a dose of umol/kg/day against Pneumocystis carinii in rats; conditions: rat, in vivo
Rattus norvegicus [31] = test: The cysts/g of lung (% of control ) is calculated at a dose of 1.0 umol/kg/day against Pneumocystis carinii in rats; assay type: functional; procedure, shortened: as §1
Rattus norvegicus [32] = test: The cysts/g of lung (% of control ) is calculated at a dose of 9.9 umol/kg/day against Pneumocystis carinii in rats; assay type: functional; procedure, shortened: as §1
[33] = Toxicity at a dose of 1.0 umol/kg/day against Pneumocystis carinii in rats; conditions: rat, in vivo
Rattus norvegicus [34] = test: The cysts/g of lung (% of control ) is calculated at a dose of 9.7 umol/kg/day against Pneumocystis carinii in rats; assay type: functional; procedure, shortened: as §1
[35] = Toxicity at a dose of 9.7 umol/kg/day against Pneumocystis carinii in rats;; conditions: rat, in vivo
Rattus norvegicus [36] = test: The cysts/g of lung (% of control ) is calculated at a dose of 2.7 umol/kg/day against Pneumocystis carinii in rats; assay type: functional
Procedure, shortened: (§2)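 P. carinii-infected rats dosed intravenously with the furan dication. Cysts were counted per g of lung tissue and expressed as % of the mean count of pooled saline-treated controls (n = 142).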

Rattus norvegicus [37] = test: The cysts/g of lung (% of control ) is calculated at a dose of 0.03 umol/kg /day against Pneumocystis carinii in rats; assay type: functional; procedure, shortened: as §2
Rattus norvegicus [38] = test: The cysts/g of lung (% of control ) is calculated at a dose of 0.3 umol/kg /day against Pneumocystis carinii in rats; assay type: functional; procedure, shortened: as §2
[39] = Toxicity at a dose of 2.7 umol/kg/day against Pneumocystis carinii in rats; conditions: rat, in vivo
[40] = Toxicity at a dose of 0.03 umol/kg/day against Pneumocystis carinii in rats; conditions: rat, in vivo
[41] = Toxicity at a dose of 0.3 umol/kg/day against Pneumocystis carinii in rats; conditions: rat, in vivo
Rattus norvegicus [42] = test: The cysts/g of lung (% of control ) is calculated at a dose of 13.3 umol/kg/day against Pneumocystis carinii in rats; assay type: functional; procedure, shortened: as §1
Rattus norvegicus [43] = test: The cysts/g of lung (% of control ) is calculated at a dose of 22.0 umol/kg/day against Pneumocystis carinii in rats; assay type: functional; procedure, shortened: as §1
[44] = Toxicity at a dose of 13.3 umol/kg/day against Pneumocystis carinii in rats; conditions: rat, in vivo
[45] = Toxicity at a dose of 22.0 umol/kg/day against Pneumocystis carinii in rats;; conditions: rat, in vivo

In the case of `N=C(NCCO)c1ccc(-c2ccc(-c3ccc(C(=N)NCCO)cc3)o2)cc1`, the Control (Rattus norvegicus [1]) is reported as 0.6% and the Toxicity [2] is reported as 0.

In the case of `N=C(NCC1CC1)c1ccc(-c2ccc(-c3ccc(C(=N)NCC4CC4)cc3)o2)cc1`, the Control (Rattus norvegicus [3]) is reported as 0.24%, the Control (Rattus norvegicus [4]) is reported as 3.25% and the Toxicity [5] is reported as 0. For the same compound, the Toxicity [6] was 0.

For `N=C(NC1CCCCC1)c1ccc(-c2ccc(-c3ccc(C(=N)NC4CCCCC4)cc3)o2)cc1`, the Control (Rattus norvegicus [7]) was 26.28%, the Control (Rattus norvegicus [8]) was 0.02% and the Toxicity [9] was 0. It also gave a Toxicity [10] of 0.

`CC(C)CNC(=N)c1ccc(-c2ccc(-c3ccc(C(=N)NCC(C)C)cc3)o2)cc1` gave a Control (Rattus norvegicus [11]) of 2.2% and a Toxicity [12] of 0.

`CCCNC(=N)c1ccc(-c2ccc(-c3ccc(C(=N)NCCC)cc3)o2)cc1` showed a Control (Rattus norvegicus [13]) of 0.08%, a Toxicity [14] of 0 and a Toxicity [15] of 0. It also gave a Control (Rattus norvegicus [16]) of 107.83%.

With `N=C(NCC1CCCCC1)c1ccc(-c2ccc(-c3ccc(C(=N)NCC4CCCCC4)cc3)o2)cc1` the Control (Rattus norvegicus [13]) was 43.9% and the Toxicity [15] was 0.

`CC(C)NC(=N)c1ccc(-c2ccc(-c3ccc(C(=N)NC(C)C)cc3)o2)cc1` gave a Control (Rattus norvegicus [17]) of 11.73%, a Control (Rattus norvegicus [3]) of 0.2% and a Control (Rattus norvegicus [18]) of 8.41%. For the same compound, the Control (Rattus norvegicus [19]) was 169%, the Toxicity [20] was 0 and the Toxicity [14] was 0. The Toxicity [21] was 0 and the Toxicity [6] was 0.

Work on `N=C(NC1CCCC1)c1ccc(-c2ccc(-c3ccc(C(=N)NC4CCCC4)cc3)o2)cc1` yielded a Control (Rattus norvegicus [22]) of 0.11%, a Control (Rattus norvegicus [23]) of 0.08% and a Control (Rattus norvegicus [24]) of 0.03%. The Control (Rattus norvegicus [25]) was 93.5%, the Toxicity [26] was 0 and the Toxicity [27] was 0. For the same compound, the Toxicity [28] was 0.

With `CCC(CC)NC(=N)c1ccc(-c2ccc(-c3ccc(C(=N)NC(CC)CC)cc3)o2)cc1` the Control (Rattus norvegicus [29]) was 24.43%.

Work on `CC/N=C(\N)c1ccc(-c2ccc(-c3ccc(/C(N)=N/CC)cc3)o2)cc1` yielded a Control (Rattus norvegicus [1]) of 0.05% and a Toxicity [30] of 0.

In the case of `N=C(NC1CCC1)c1ccc(-c2ccc(-c3ccc(C(=N)NC4CCC4)cc3)o2)cc1`, the Control (Rattus norvegicus [31]) is reported as 0.67%, the Control (Rattus norvegicus [32]) is reported as 0.05% and the Toxicity [33] is reported as 0.

Work on `CC(C)CC/N=C(\N)c1ccc(-c2ccc(-c3ccc(/C(N)=N/CCC(C)C)cc3)o2)cc1` yielded a Control (Rattus norvegicus [34]) of 2.38% and a Toxicity [35] of 0.

`N=C(NC1CC1)c1ccc(-c2ccc(-c3ccc(C(=N)NC4CC4)cc3)o2)cc1` gave a Control (Rattus norvegicus [3]) of 0.03%, a Toxicity [14] of 0 and a Control (Rattus norvegicus [16]) of 129%.

In the case of `C/N=C(\N)c1ccc(-c2ccc(-c3ccc(/C(N)=N/C)cc3)o2)cc1`, the Control (Rattus norvegicus [13]) is reported as 0.16%, the Toxicity [14] is reported as 0 and the Control (Rattus norvegicus [16]) is reported as 85.37%.

Compound `N=C(N)c1ccc(-c2ccc(-c3ccc(C(=N)N)cc3)o2)cc1` [FURAMIDINE] has a Control (Rattus norvegicus [36]) of 5.65%, a Control (Rattus norvegicus [37]) of 21.97% and a Control (Rattus norvegicus [38]) of 5.38%. The Toxicity [39] was 0, the Toxicity [40] was 0 and the Toxicity [41] was 0.

With `N=C(N)c1ccc(OCCCCCOc2ccc(C(=N)N)cc2)cc1` [PENTAMIDINE] the Control (Rattus norvegicus [42]) was 0.61%, the Control (Rattus norvegicus [43]) was 1.46% and the Toxicity [44] was 0. For the same compound, the Toxicity [45] was “Local toxicity”.
